# Assay results published in PMC7254033 (Saudi Journal of Biological Sciences, 2019).
# Marks after values point to notes of the source that are not given here.
# Legend:
# [1] = tested on: Candida krusei ATCC 6258; assay: Anti-yeast activity, CLSI M27-A3 microdilution MIC; format: cell-based; conditions: for Antifungal activity, folds less than fuconazole: strain not given, fits C. krusei of Table 3
# Summary of the method: (§1)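 Broth microdilution per CLSI M27-A3 in RPMI 1640 with two-fold serial dilutions over ten concentrations, alongside fluconazole reference dilutions. Strains were kept on agar slopes at 4 °C and subcultured for 48 h before each run. Inoculum was standardized at 2.50 × 10^3 cells/mL, with a blank sterility column. Plates were incubated 48 h at 37 °C. MIC was the lowest concentration with no visible turbidity. Tested in triplicate.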
# [2] = tested on: Candida glabrata isolate; assay: Anti-yeast activity, CLSI M27-A3 microdilution MIC; format: cell-based; conditions: 48 h, 37 °C
# Summary of the method: as §1
# [3] = DPPH radical scavenging activity; conditions: 30 mins in the dark, absorbance at 517 nm
# Summary of the method: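 DPPH was made up at 0.02% in methanol ([…]), stored closed away from light and heat. Serial dilutions of test compound were mixed with the DPPH solution to eight final two-fold concentrations, with ascorbic acid treated identically as positive control. Mixtures stood 30 min in the dark at room temperature. Absorbance at 517 nm was read against blank. % scavenging = (Ao − As)/Ao × 100, and IC50 was deduced from it. Triplicate.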
# [4] = tested on: Candida albicans NR-29450; assay: Anti-yeast activity, CLSI M27-A3 microdilution MIC; format: cell-based; conditions: NR29450, 48 h, read-out: Antifungal activity Minimal Inhibitory Concentrations, C. albicans
# Summary of the method: as §1
# [5] = tested on: zymosan stimulated human whole blood phagocytes; assay: Oxidative burst assay; format: cell-based; conditions: read-out: ROS Inhibition (IC50 µg/mL)
# Summary of the method: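 Diluted human whole blood phagocytes were stimulated with zymosan and intracellular ROS measured by luminol-enhanced chemiluminescence. Test compound was given at three concentrations (1, 10 and 100), with ibuprofen as standard anti-inflammatory drug. IC50 was derived.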
Compound,DPPH radical scavenging activity IC50 [3],MIC [4] [µg/mL],further results
"OC(Cn1cncn1)(Cn1cncn1)c1ccc(F)cc1F [Fluconazol, fluconazole, reference compound]",,,"Antifungal activity Minimal Inhibitory Concentrations, C. krusei ([1]; 48 h, 37 °C): 50 µg/mL; Antifungal activity Minimal Inhibitory Concentrations, C. glabrata [2]: 50 µg/mL"
"C=C(C)[C@@H]1CC[C@]2(C(=O)O)CC[C@]3(C)[C@H](CC[C@@H]4[C@@]5(C)CC[C@H](O)C(C)(C)[C@@H]5CC[C@]43C)[C@@H]12 [Compound 8, betulinic acid]",˃1000 µg/mL,500,"Antifungal activity, folds less than fuconazole [1]: 5 folds"
"O=C1O[C@H]([C@@H](O)CO)C(O)=C1O [Vitamin C, ascorbic acid, reference compound]",3.343 ± 0.271^a µg/mL,,
CC(C)Cc1ccc(C(C)C(=O)O)cc1 (centres unmarked) [Ibuprofen],,,IC50 [5]: 11.2 ± 1.9 µg/mL
"CC1(C)CC[C@]2(C(=O)O)CC[C@]3(C)C(=CC[C@@H]4[C@@]5(C)CC[C@H](O)C(C)(C)[C@@H]5CC[C@]43C)[C@@H]2C1 [Compound 5, oleanolic acid]",˃1000 µg/mL,500,
"C=C(C)[C@@H]1CC[C@]2(C)CC[C@]3(C)[C@H](CC[C@@H]4[C@@]5(C)CCC(=O)C(C)(C)[C@@H]5CC[C@]43C)[C@@H]12 [Compound 10, lupenone]",˃1000 µg/mL,500,
"C=C(C)[C@@H]1CC[C@]2(C)CC[C@]3(C)[C@H](CC[C@@H]4[C@@]5(C)CC[C@H](O)C(C)(C)[C@@H]5CC[C@]43C)[C@@H]12 [Compound 7, lupeol]",˃1000 µg/mL,500,"Antifungal activity, folds less than fuconazole [1]: 5 folds"
